ERp5 block: blocks human ERp5 reductase activity on insulin | inhibition, % at 9.99 µM | Q15084 | ERp5 insulin aggregation, absorbance 650 nm, 90 min | actives 0.05% (n = 350,000);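 active = mean replicate inhibition above about 25%, with every replicate also reaching it, limit read from the data, passing the limit was not always enough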
HIV Env fusion: inhibitors of HIV Env-mediated cell fusion; HeLa-JRFL Env/CEM21 cell fusion, luciferase; inhibition, % at 12.3 µM; actives 1.1% (n = 360,000);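 active = mean replicate inhibition score of at least 50 and every replicate individually at or above 50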;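 note: 0% = plate neutral controls and 100% = maraviroc near 300 nM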
PDI turbidity: PDI (human) enzyme inhibition; AID 588391; PDI insulin aggregation turbidity, A650, 90 min; actives 0.052% (n = 350,000); P07237; inhibition, % at 10 µM;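 active = mean inhibition across replicates of 30% or more, whatever share of single replicates reach that level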
Target sequence (P07237 whole entry, looked up): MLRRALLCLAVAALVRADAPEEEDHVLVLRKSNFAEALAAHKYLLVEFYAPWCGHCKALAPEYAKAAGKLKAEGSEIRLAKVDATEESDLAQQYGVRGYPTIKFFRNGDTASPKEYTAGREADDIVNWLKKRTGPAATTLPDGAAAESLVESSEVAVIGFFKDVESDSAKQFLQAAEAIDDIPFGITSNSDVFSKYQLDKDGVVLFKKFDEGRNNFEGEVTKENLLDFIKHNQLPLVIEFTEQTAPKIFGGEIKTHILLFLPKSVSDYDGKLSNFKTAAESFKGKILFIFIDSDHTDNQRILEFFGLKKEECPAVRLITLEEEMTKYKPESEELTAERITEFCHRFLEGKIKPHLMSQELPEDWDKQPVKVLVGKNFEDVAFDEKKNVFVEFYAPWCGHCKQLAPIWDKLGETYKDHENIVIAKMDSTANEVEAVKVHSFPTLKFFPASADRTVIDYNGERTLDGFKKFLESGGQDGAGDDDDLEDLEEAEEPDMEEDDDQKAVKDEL
FN deposit inh: fibronectin deposition inhibition; AH1F fibroblasts, Alexa488-fibronectin deposition fluorescence, overnight; inhibition, % at 12.6 µM; actives 0.086% (n = 350,000);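 active = mean inhibition across replicates of 30% or more, regardless of how many single replicates reach that level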;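 note: positive control wells lacked labelled fibronectin entirely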
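Test system: AH1F fibroblast monolayer depositing Alexa488-labelled fibronectin into matrix. Input: 10000 cells per well. Technique: fluorescence, ex 485 nm, em 525 nm. Buffer or medium: DMEM plus 2% serum, read in PBS. Timing: 1 h cell adhesion before compound, then overnight fibronectin incubation. Compound: single dose, pinned. Read-out basis: inhibition from reduced deposited-fibronectin fluorescence.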
rRNA inh HTS: inhibitors of bacterial rRNA selective over humanized ribosomes. GFP signal change (wild-type ribosome), % (concentration not given with the values). E. coli WT GFP vs humanized-ribosome RFP mutants, fluorescence, 24 h; stronger effect = lower value; DMSO median 0, no signal -100. actives 1.6% (n = 350,000). AID 720706;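 active = significant combined selectivity score with lowered wild-type GFP, culture density cut under 30%, mutant RFP and density less affected; inactive = any of these conditions unmet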
PvdQ acylase: blocks Pseudomonas aeruginosa PvdQ acylase activity; inhibition, % at 10 µM; AID 488965; actives 0.063% (n = 340,000); purified PvdQ acylase, fluorescence plate reader; in the data active = inhibition above about 30%, passing the limit was not always enough;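 note: 0% = vehicle neutral wells and 100% = reference inhibitor wells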
* marks the source's active call; other numbers are inactive results; · = not tested or not shown; [ ] = another dose, or the depositor's remark. Rows were chosen to be rich in hits. Some 2.2% of all compounds tested hit in one or more screens of this group.

SMILES	ERp5 block	HIV Env fusion	PDI turbidity	FN deposit inh	rRNA inh HTS	PvdQ acylase
Fc1ccc(Nc2nc(NCc3ccco3)c3ccccc3n2)cc1	-2	14	22	-6	-41*	-3
COc1cccc(/C=N/NC(=O)C(C)n2nc(C)c([N+](=O)[O-])c2C)c1O (configuration not stated)	0	9	9	14	-22*	-14
CN(C)S(=O)(=O)c1ccc(C(=O)Nc2ccc3c(c2)CCC3)cc1	0	-7	2	-7	-22	0
Cc1ccccc1NC(=S)NNc1ncc(C(F)(F)F)cc1Cl	·	-4	10	-6	·	-8
CS(=O)(=O)Nc1ccccc1C(=O)OCC(=O)N1CCC(c2ccccc2)=N1	1	·	0	5	-32*	-2
O=C(Nc1ccc(OC(F)(F)F)cc1)Oc1ccccc1N1CCCCC1	8	5	-2	10	-50*	·
C[C@@H]1CN([C@@H](C)CO)C(=O)Cc2cc(NS(=O)(=O)c3cn(C)cn3)ccc2O[C@@H]1CN(C)C(=O)Nc1cccc2ccccc12	-1	3[16.7 µM]	·	·	4	·
C=C1SC(Nc2c(C)cccc2C)=NC12CCCCC2	0	11	6	-3	-22*	15
Cc1cccc(N2C(=O)N3[C@H](c4ccc(F)cc4)[C@@H]4C(=O)N(C5CCCCC5)C(=O)[C@@H]4[C@]3(Cc3ccc(Cl)cc3)C2=O)c1	1	91*	-3	-3	3	-12
CC(C)C[C@H]1COCn2nncc2CC[C@@H](Cc2ccccc2)C(=O)N1	-3	66*[16.7 µM]	·	-7	2	·
Cc1ccc2nc(NC(=O)CN3C(=O)C4CC=CCC4C3=O)sc2c1 (configuration not stated)	7	-23	2	-3	-25*	15
Cc1ccc(COC(=O)c2cc(S(=O)(=O)N3CCCCC3)ccc2N2CCOCC2)cc1	5	76*	-5	-1	10	-4
COc1ccc(N(CC(=O)NCCC2=CCCCC2)S(=O)(=O)c2ccccc2)c(OC)c1	8	-17	1	-11	10	1
CCCNC(=O)Nc1ccc2c(c1)C(=O)N(C)C[C@H](OC)[C@@H](C)CN(Cc1ccccc1)[C@H](C)CO2	·	·	·	-3	-5	·
CC(C)NC(=O)N(C)C[C@@H]1Oc2ccc(N(C)C)cc2C(=O)N([C@@H](C)CO)C[C@@H]1C	9	-1[16.7 µM]	·	3	4	·
Cc1onc(-c2ccccc2)c1C(=O)OCc1nnc(-c2ccc([N+](=O)[O-])cc2)o1	3	60*	-5	7	-19	-6
N#Cc1cn(Cc2ccccc2)c2ccccc12	·	-252	-1	-41	·	35*
CC(C)NC(=O)N(C)C[C@@H]1Oc2c(cccc2N(C)C)C(=O)N(C)C[C@H]1C	·	·	·	11	-1	·
O=C(Nc1ccc2c(c1)[C@@H]1C[C@H](CC(=O)N3CCCCC3)O[C@@H](CO)[C@@H]1O2)c1ccc2c(c1)OCO2	1	-9[16.7 µM]	·	-3	-6	·
C[C@H]1CCCCO[C@@H](CN(C)Cc2ccc3c(c2)OCO3)[C@@H](C)CN([C@@H](C)CO)C(=O)c2cc(NC(=O)Nc3ccccc3)ccc2O1	-1	60*[16.7 µM]	·	5	-9	·
C[C@H]1CN([C@@H](C)CO)S(=O)(=O)c2ccc(-c3cccc(F)c3)cc2O[C@H]1CN(C)S(=O)(=O)c1ccccc1	2	90*[16.7 µM]	·	·	-4	·
CCN(CC)S(=O)(=O)c1ccc(N2CCCCC2)c(NC(=O)/C=C/c2ccc(OC)c(OC)c2)c1	·	25	4	·	·	-16
Cc1ccc(CNC(=O)CSc2nnc3n2CCCCC3)cc1	2	·	-5	8	·	-1
O=C(NCC(c1cccnc1)N1CCN(c2ccc(F)cc2)CC1)c1ccccc1 (configuration not stated)	·	·	4	·	·	-12
Cc1ccccc1Nc1nc(N)nc(COC(=O)c2cccc(S(=O)(=O)NCc3ccccc3)c2)n1	3	-67	17	8	·	-18
SMILES	ERp5 block	HIV Env fusion	PDI turbidity	FN deposit inh	rRNA inh HTS	PvdQ acylase
C[C@H](CO)N1C[C@H](C)[C@H](CN(C)S(=O)(=O)c2ccccc2F)Oc2ncc(/C=C/c3ccccc3)cc2C1=O	-7	71*[16.7 µM]	·	-6	-12	·
Cc1cc(C)cc(NC(=S)N2CCN(c3ccccn3)CC2)c1	-2	7	-1	4	-22*	-10
Cc1ccc(S(=O)(=O)Nc2cccc3c2O[C@H](CN(C)S(=O)(=O)c2c(C)noc2C)[C@@H](C)CN([C@H](C)CO)C3=O)cc1	4	·	·	·	-2	·
CNC[C@@H]1OCCCC[C@H](C)Oc2ccc(NC(=O)Nc3cccc4ccccc34)cc2C(=O)N([C@@H](C)CO)C[C@H]1C	·	3[16.7 µM]	·	·	·	·
CCn1c(Oc2ccccc2F)nc2c1c(=O)n(C)c(=O)n2C	0	58*	-4	6	4	9
CCN(CC)C(=O)C1=C(C)N(CCC2=CCCCC2)C(=O)C(CC(=O)NCc2cccc3ccccc23)C1 (configuration not stated)	8	-96	7	-1	·	·
COc1ccc2c3c([nH]c2c1)[C@@H](CO)N(C(=O)c1ccncc1)CC31CN(C(=O)NC(C)C)C1	·	·	·	·	5	·
CS(=O)(=O)Nc1ccc2c(c1)[C@@H]1C[C@H](CC(=O)O)O[C@@H](CO)[C@@H]1O2	-6	·	·	-5	1	·
CCOC(=O)c1cc2sccc2n1CC(=O)N1CCc2ccccc21	4	62*	1	·	11	4
Cc1ccc(S(=O)(=O)N(CC(=O)N2CCC(C)CC2)c2ccccc2)cc1	-1	-2	2	6	-9	37*
C=CCn1c(CCSCc2ccccc2)n[nH]c1=S	-1	-2	3	-12	-1	-5
O=C(Nc1cccc2ccccc12)N1CCN(c2ccccc2)CC1	·	·	-3	·	·	5
Cc1ccc(S(=O)(=O)N2[C@@H](c3ccc(Cl)cc3)C(C(=O)O)=CC[C@H]2c2cccs2)cc1	4	-2	-6	3	-29*	-9
Cc1[nH]nc2c1C1(C(=O)N(Cc3ccc(Cl)cc3)c3ccccc31)C(C#N)=C(N)O2 (configuration not stated)	·	85*	-19	0	·	15
COc1ccc(NC(=O)c2cc([N+](=O)[O-])ccc2O)cc1	-3	83*	3	·	-61	2
O=C1NC[C@H](Cc2ccccc2)N(C[C@H]2CCCN2C[C@H](Cc2ccc(O)cc2)N2C[C@H](Cc3ccc(O)cc3)N(CC3CCCCCC3)C(=O)C2=O)C1=O	1	7	39*	0	-36	-8
CC(C)CC(NS(=O)(=O)c1ccc2c(c1)oc(=O)n2C)C(=O)NC1CCCc2ccccc21 (configuration not stated)	7	58*	-14	4	2	13
O=C(N/N=C/c1cn(-c2ccccc2)nc1-c1cccnc1)c1ccc(F)cc1	-2	-20	-6	21	-25*	8
Cc1nn(C2CCS(=O)(=O)C2)c(Cl)c1/C=C/C(=O)OCC(=O)c1cc(C)n(-c2ccc(F)cc2)c1C (configuration not stated)	1	55*	1	-6	-7	-6
Cc1nn(Cc2ccc(Cl)c(Cl)c2)c(C)c1NC(=O)c1cc(-c2ccc3c(c2)OCO3)on1	·	73*	1	6	·	-2
CCCC#Cc1cnc2c(c1)C(=O)N([C@@H](C)CO)C[C@H](C)[C@@H](CN(C)Cc1ccncc1)O2	-1	13[16.7 µM]	·	-7	0	·
Nc1cc(Cl)ccc1Oc1ccc2ccccc2c1	4	·	-6	·	-24*	2

Screening data deposited in PubChem by Broad Institute.
